Data as given in PMC2134812 (The Journal of Cell Biology, 1997).
Entries after “also recorded” stand apart in the source; their conditions may differ.

B1: NGF: mature 118aa NGF peptide (protein)
chain: SSTHPVFHMGEFSVCDSVSVWVGDKTTATDIKGKEVTVLAEVNINNSVFRQYFFETKCRASNPVESGCRGIDSKHWNSYCTTTHTFVKALTTDEKQAAWRFIRIDTACVCVLSRKATRRG

Experiments:
B5 and SH-SY5Y cells = assay: Competition of 125I-LIP2 binding; design: species or system human; settings: 2 μM competitor, preincubated 1 h at 4°C, 10 nM 125I-LIP2
[1] = molecular target: specific receptors (binding sites) for LIP2 on B5 human prostatic adenocarcinoma cells (human (endogenous in B5)); assay: radioligand binding
PC12 cells [2] = assay: F-actin redistribution in PC12 cells; format: cell-based, rat
Summary of the method: (§1)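 B5 cells and PC12 cells were seeded in RPMI-1640 with 1% horse serum, with PC12 cells on poly-D-lysine. After 18 h, cells were exposed for 2 min at 37°C to test peptide (10−7, 10−8 or 10−9 M) or 100 ng/ml NGF. For PC12, a control peptide was used at 10−6 and 10−7 M. Cells were PBS-washed, fixed in 3% paraformaldehyde for 20 min and permeabilised in 0.1% Triton X-100 for 2 min. F-actin was stained with phallacidin–BODIPY or phalloidin–rhodamine and examined by fluorescence microscopy.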

PC12 cells [3] = assay: Neurite outgrowth in PC12 cultures; format: cell-based, rat; settings: NGF-treated; data not shown
chick embryo DRG ganglia = assay: Neurite outgrowth in dorsal root ganglia; format: cell-based; settings: 10 ng of mouse NGF; data not shown
Summary of the method: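 Dorsal root ganglia were dissected from 9-day-old chick embryos. They were cultured with test peptides at 10−7, 10−8 and 10−9 M, or with 10 ng mouse NGF. Neurite outgrowth was scored.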

B5 cells = assay: F-actin redistribution in B5 cells; format: cell-based, human; settings: 2 min at 37°C; LIP1, LIP2 or 100 ng/ml NGF
Summary of the method: as §1

Trk protein [4] = assay: Trk tyrosine phosphorylation in PC12 cells overexpressing TrkA; format: cell-based; settings: 200 ng/ml NGF, 5 min
Summary of the method: (§2)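 Confluent B5 cells or TrkA-overexpressing PC12 cells (10–15-fold TrkA) were stimulated for 5 min with test peptide at 10−9 or 10−7 M, or with NGF at 200 ng/ml. Lysates were immunoprecipitated with a pan-Trk antibody against the TrkA C-terminus and run on 7.5% SDS-PAGE. Blots were probed overnight at 4°C with HRP-anti-phosphotyrosine (1:2,500) and detected by ECL. They were then stripped and reprobed with pan-Trk antibody as a loading control.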

Trk protein [5] = settings: ref Kaplan et al., 1991; cited from earlier work
Trk protein [6] = assay: Trk tyrosine phosphorylation in B5 cells; format: cell-based, human; settings: 200 ng/ml NGF, 5 min
Summary of the method: as §2

Molecule	Inhibition of 125I-LIP2 binding (in words) (B5 and SH-SY5Y cells)	other results
cytochrome c	No significant inhibitory effect	
somatostatin	No significant inhibitory effect	
α-melanocyte stimulating hormone	No significant inhibitory effect	
leupeptin	No significant inhibitory effect	
bombesin	No significant inhibitory effect	
LIP2 (38aa synthetic peptide, sequence -40 to -3 of the rat NGF precursor), unlabelled		Kd [1]: 200 to 400 nM
neurotensin	No significant inhibitory effect	
vasoactive intestinal peptide [vasoactive intestinal peptide (VIP)]	No significant inhibitory effect	
methionine enkephalin	No significant inhibitory effect	
pepstatin A	No significant inhibitory effect	
α2-macroglobulin	No significant inhibitory effect	
ubiquitin	No significant inhibitory effect	
[Tyr^8] bradykinin (RPPGFSPYR; Bradykinin; UniProt P01042 381-389, looked up, variant F8Y)		F-actin redistribution, control peptide (PC12 cells [2]; 10^−6 and 10^−7 M): had no effect
epidermal growth factor	No significant inhibitory effect	
125I-LIP2 (iodinated 38aa synthetic peptide, sequence -40 to -3 of the rat NGF precursor)		Kd, high affinity binding site [1]: 2.8 nM; Kd, low affinity binding site [1]: 48 nM
vasopressin	No significant inhibitory effect	
substance P	No significant inhibitory effect	
aprotinin	No significant inhibitory effect	
B1	did not show any significant inhibition	Neurite outgrowth, NGF (PC12 cells [3]): dense neurite outgrowth; Neurite outgrowth, NGF (chick embryo DRG ganglia): dense neurite outgrowth; F-actin redistribution, NGF (PC12 cells [2]; 2 min at 37°C, 100 ng/ml NGF): more abundant ruffling; F-actin redistribution (B5 cells): neither NGF nor the peptides induced F-actin rearrangement in B5 cells; also recorded: had no effect on B5 cells; Trk tyrosine phosphorylation, NGF (Trk protein [4]): phosphorylation of Trk; Time to trk tyrosine phosphorylation by NGF (Trk protein [5]): ≤ 1 min; Trk tyrosine phosphorylation, NGF (Trk protein [6]): phosphorylation of Trk
